# Measured values as given in ChEMBL document CHEMBL1156039, “Nonpeptide urotensin-II receptor antagonists: a new ligand class based on piperazino-phthalimide and piperazino-isoindolinone subunits” (J Med Chem, 2009).
# pEC50, pIC50, pKi: −log10 of the molar value. The source made the active and inactive calls. No cut-off for these calls is given here. Where a SMILES comes first, the peptide text is derived from it. Bridges are numbered along the chain shown (N, C = ends). [ ]: non-standard residue; d: D form. 2Nal = N[C@@H](Cc1ccc2ccccc2c1)C(=O)O
# What was measured:
# Urotensin-2 receptor [1] = molecular target: T1, Urotensin-2 receptor (Rattus norvegicus, UniProt P49684); assay: Antagonist activity at rat urotensin 2 receptor expressed in CHOK1 cells assessed as inhibition of urotensin 2-induced intracellular calcium mobilization after 1 hr by FLIPR assay; type: functional, cell-based, CHO-K1
# T1 sequence (P49684 whole entry): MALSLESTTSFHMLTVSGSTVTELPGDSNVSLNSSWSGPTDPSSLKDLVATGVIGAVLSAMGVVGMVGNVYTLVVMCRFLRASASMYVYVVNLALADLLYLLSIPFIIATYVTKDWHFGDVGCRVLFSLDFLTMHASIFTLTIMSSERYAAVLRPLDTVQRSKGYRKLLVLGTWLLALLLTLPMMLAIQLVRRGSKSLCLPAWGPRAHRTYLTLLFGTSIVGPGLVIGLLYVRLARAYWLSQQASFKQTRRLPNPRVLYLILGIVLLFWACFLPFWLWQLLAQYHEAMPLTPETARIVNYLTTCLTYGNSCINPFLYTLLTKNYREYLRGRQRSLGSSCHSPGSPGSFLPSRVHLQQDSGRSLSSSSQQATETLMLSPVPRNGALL
# Outline: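 Stable CHO-K1 line expressing rat UT, selected with G418 and seeded 24 h ahead. Cells loaded with calcium dye for 1 h at 37 °C in HBSS/20 mM HEPES/0.1% BSA/2.5 mM probenecid, pH 7.4. Compound preincubated 10 min, then agonist added: goby U-II 0.1 nM or peptide agonist 0.3 or 1 nM. FLIPR calcium read at 23 °C; N = 2-6.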
# Urotensin-2 receptor [2] = molecular target: T2, Urotensin-2 receptor (Homo sapiens, UniProt Q9UKP6); assay: Displacement of [125I]urotensin 2 from urotensin 2 receptor in human RMS13 cells by scintillation proximity assay; type: cell-based
# T2 sequence (Q9UKP6 whole entry): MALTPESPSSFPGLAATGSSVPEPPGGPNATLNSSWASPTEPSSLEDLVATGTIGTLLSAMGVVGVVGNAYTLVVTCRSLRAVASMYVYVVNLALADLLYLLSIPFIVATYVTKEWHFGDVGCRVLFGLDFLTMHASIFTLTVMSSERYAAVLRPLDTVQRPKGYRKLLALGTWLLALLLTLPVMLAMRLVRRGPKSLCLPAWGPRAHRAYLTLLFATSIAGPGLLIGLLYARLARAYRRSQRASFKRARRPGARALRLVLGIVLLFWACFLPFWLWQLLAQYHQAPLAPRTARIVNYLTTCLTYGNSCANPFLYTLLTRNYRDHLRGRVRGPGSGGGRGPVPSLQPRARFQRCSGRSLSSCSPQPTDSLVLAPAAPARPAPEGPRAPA
# Urotensin-2 receptor [3] = molecular target: T2, Urotensin-2 receptor; assay: Antagonist activity at urotensin 2 receptor in human RMS13 cells assessed as inhibition of urotensin 2-induced intracellular calcium mobilization after 1 hr by FLIPR assay; type: functional, cell-based
# Outline: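 Human rhabdomyosarcoma (RMS13) cells expressing endogenous UT. Inhibition of U-II-driven calcium mobilization measured by FLIPR; N = 2-6.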
# [4] = Half life in human liver microsomes; type: ADME, Microsome
# [5] = Oral bioavailability in rat; type: ADME, organism-based; conditions: in vivo
# [6] = Half life in rat; type: ADME, organism-based; conditions: in vivo
# Urotensin-2 receptor [7] = molecular target: T1, Urotensin-2 receptor; assay: Antagonist activity at rat urotensin 2 receptor expressed in CHOK1 cells assessed as inhibition of urotensin 2-induced intracellular calcium mobilization after 10 min by FLIPR assay
# Rattus norvegicus [8] = assay: Inhibition of ear flushing in Sprague-Dawley rat ear-flush model assessed as complete attenuation of urotensin 2-induced increase in ear pinna temperature at 10 mg/kg, iv administered 15 mins prior to urotensin 2 challenge; type: functional, organism-based; design: dose 10 mg/kg
# Aorta = assay: Vasorelaxant activity in Wistar rat thoracic aortic ring assessed as inhibition of contraction at 100 nM
# Urotensin-2 receptor [9] = molecular target: T1, Urotensin-2 receptor; assay: Displacement of [125I]urotensin 2 from rat urotensin 2 receptor expressed in CHOK1 cells by scintillation proximity assay; type: cell-based, CHO-K1
# Outline: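 Membranes from CHO cells stably expressing rat UT were precoupled to WGA-coated SPA beads (15 μg membrane/mg beads, 30 min, room temperature) in 50 mM Tris-HCl, 5 mM MgCl2, 0.1% BSA, pH 7.4. Final conditions: 1.0 mg beads per well, 0.17 nM [125I]-[Tyr]-rat U-II, and varied compound concentrations, shaken 3 h at 22 °C. Nonspecific binding was defined with 1 μM rat U-II.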
# Rattus norvegicus [10] = assay: Inhibition of ear flushing in Sprague-Dawley rat ear-flush model assessed as attenuation of urotensin 2-induced increase in ear pinna temperature at 3 mg/kg, iv administered 15 mins prior to urotensin 2 challenge; type: functional, organism-based; design: dose 3 mg/kg
# [11] = Inhibition of alpha1 adrenergic receptor at 10 uM
# Outline: (§1)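 Part of a contract panel of 50 receptors and ion channels. Each target was run as a binding assay with a reference ligand, with the test compound at 10 μM.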
# [12] = molecular target: T3, Muscarinic acetylcholine receptor M1 (Homo sapiens) (UniProt P11229); assay: Inhibition of human muscarinic M1 receptor at 10 uM
# T3 sequence (whole entry): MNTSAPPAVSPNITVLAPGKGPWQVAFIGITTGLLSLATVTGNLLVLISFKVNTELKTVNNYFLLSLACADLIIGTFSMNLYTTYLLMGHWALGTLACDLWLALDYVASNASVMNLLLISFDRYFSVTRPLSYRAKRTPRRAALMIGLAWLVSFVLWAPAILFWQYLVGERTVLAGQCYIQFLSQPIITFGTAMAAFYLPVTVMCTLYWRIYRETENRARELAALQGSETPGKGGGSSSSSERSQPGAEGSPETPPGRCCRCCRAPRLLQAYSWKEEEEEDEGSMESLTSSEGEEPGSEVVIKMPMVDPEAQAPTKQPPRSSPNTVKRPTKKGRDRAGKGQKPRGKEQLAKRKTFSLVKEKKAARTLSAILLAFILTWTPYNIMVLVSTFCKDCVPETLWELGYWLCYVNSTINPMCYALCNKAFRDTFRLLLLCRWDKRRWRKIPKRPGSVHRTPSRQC
# [13] = molecular target: Muscarinic acetylcholine receptor M3 (Homo sapiens) (UniProt P20309); assay: Inhibition of human muscarinic M3 receptor at 10 uM
# Muscarinic acetylcholine receptor M3 (Homo sapiens), sequence (P20309 whole entry, looked up): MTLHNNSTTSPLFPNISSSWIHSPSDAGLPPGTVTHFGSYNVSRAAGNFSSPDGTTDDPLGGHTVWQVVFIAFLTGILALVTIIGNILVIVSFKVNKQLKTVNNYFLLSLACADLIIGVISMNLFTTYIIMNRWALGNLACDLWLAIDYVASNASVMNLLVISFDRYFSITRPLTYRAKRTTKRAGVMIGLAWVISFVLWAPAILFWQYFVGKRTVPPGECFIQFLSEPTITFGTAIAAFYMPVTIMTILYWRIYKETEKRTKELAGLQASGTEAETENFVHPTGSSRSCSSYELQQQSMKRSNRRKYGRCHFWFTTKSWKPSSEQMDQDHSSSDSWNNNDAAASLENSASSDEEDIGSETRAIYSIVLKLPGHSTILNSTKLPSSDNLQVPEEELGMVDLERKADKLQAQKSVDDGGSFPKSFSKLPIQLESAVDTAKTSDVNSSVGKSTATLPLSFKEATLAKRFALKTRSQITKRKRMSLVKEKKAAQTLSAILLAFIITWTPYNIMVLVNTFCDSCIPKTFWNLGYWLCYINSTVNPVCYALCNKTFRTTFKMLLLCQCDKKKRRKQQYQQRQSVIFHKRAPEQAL
# [14] = molecular target: T4, 5-hydroxytryptamine receptor 1A (Homo sapiens) (UniProt P08908); assay: Inhibition of human 5HT1A receptor at 10 uM
# T4 sequence (whole entry): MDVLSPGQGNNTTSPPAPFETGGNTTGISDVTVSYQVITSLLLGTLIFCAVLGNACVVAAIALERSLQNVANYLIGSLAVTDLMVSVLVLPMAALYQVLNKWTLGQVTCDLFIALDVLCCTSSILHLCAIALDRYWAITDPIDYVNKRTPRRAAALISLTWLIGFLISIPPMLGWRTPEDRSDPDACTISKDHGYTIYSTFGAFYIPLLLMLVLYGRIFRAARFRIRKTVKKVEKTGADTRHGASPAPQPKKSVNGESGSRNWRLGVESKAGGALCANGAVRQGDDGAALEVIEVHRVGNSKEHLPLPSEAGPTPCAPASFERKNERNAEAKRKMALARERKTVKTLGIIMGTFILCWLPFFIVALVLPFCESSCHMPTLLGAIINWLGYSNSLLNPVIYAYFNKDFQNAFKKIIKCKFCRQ
# [15] = molecular target: 5-hydroxytryptamine receptor 1B (Homo sapiens) (UniProt P28222); assay: Inhibition of 5HT1B receptor at 10 uM
# 5-hydroxytryptamine receptor 1B (Homo sapiens), sequence (P28222 whole entry): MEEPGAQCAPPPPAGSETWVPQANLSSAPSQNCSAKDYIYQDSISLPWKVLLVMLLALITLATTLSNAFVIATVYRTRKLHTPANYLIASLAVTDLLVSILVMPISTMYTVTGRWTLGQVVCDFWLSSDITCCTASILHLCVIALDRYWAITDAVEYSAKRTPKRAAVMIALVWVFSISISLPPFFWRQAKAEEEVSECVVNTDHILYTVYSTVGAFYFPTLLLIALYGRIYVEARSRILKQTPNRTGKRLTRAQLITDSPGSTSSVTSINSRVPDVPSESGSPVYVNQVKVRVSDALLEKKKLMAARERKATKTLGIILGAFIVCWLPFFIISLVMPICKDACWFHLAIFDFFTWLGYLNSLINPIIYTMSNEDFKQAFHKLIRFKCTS
# [16] = Inhibition of sodium channel site 2 at 10 uM; outline: as §1
# [17] = in the assay text read “after 10 min” for “after 1 hr”
SMILES,pKi (Urotensin-2 receptor [2]),pIC50 (Urotensin-2 receptor [3]),pIC50 (Urotensin-2 receptor [7]),also measured
COc1ccc(C(CN)N2C(=O)c3cccc(N4CCN([C@@H](C)c5ccccc5)CC4)c3C2=O)cc1OC (stereo not given in full),6.15,,,pIC50 (Urotensin-2 receptor [1]; [17]): 6.52
COc1ccc(C(CCCNS(=O)(=O)c2cccs2)N2C(=O)c3cccc(N4CCN([C@H](C)c5ccccc5)CC4)c3C2=O)cc1OC (stereo not given in full),,6.60,,
COc1ccc(CN2C(=O)c3cccc(N4CCN([C@H](C)c5ccccc5)CC4)c3C2=O)cc1OC,,5.72,,half-life [4]: 29 min; bioavailability [5]: 33%; half-life [6]: 240 min
COc1ccc(C(CCNS(=O)(=O)c2cccs2)N2C(=O)c3cccc(N4CCN([C@H](C)c5ccccc5)CC4)c3C2=O)cc1OC (stereo not given in full),6.57,,6.92,
CCN1CCN(c2cccc3c2CN([C@H](CCCN(C)S(=O)(=O)c2cccs2)c2ccc(OC)c(OC)c2)C3=O)CC1,> 8.30,,,
COc1ccc(C(CNS(=O)(=O)c2cccs2)N2C(=O)c3cccc(N4CCN([C@@H](C)c5ccccc5)CC4)c3C2=O)cc1OC (stereo not given in full),6.54,,,pIC50 (Urotensin-2 receptor [1]; [17]): 7.12
CCN1CCN(c2cccc3c2[C@H]2CCC[C@H](c4ccc(OC)c(OC)c4)N2C3=O)CC1,,,7.85,
CCN1CCN(c2cccc3c2CN([C@H](CCCNS(=O)(=O)c2cn(C)c(C)n2)c2ccc(OC)c(OC)c2)C3=O)CC1,7.60,7.29,,pIC50 (Urotensin-2 receptor [1]): 7.64
COc1ccc(C(CCNC(=O)OC(C)(C)C)N2C(=O)c3cccc(N4CCN([C@@H](C)c5ccccc5)CC4)c3C2=O)cc1OC (stereo not given in full),6.27,,6.96,
Cc1cc(NC(=O)NCCN2CCC(O)(Cc3ccccc3)CC2)c2ccccc2n1 [PALOSURAN],7.39,6.49,,pIC50 (Urotensin-2 receptor [1]; [17]): < 4.12
COc1ccc(CN2C(=O)c3cccc(N4CCN(Cc5c(F)cccc5F)CC4)c3C2=O)cc1OC,6.51,,6.00,half-life [4]: < 3 min
COc1ccc([C@@H](CCCN(C)S(=O)(=O)c2cccs2)N2Cc3c(cccc3N3CCN(C)CC3)C2=O)cc1OC,> 8.22,,,
CCN1CCN(c2cccc3c2CN([C@H](CCCNc2cncc(Cl)n2)c2ccc(OC)c(OC)c2)C3=O)CC1,7.21,6.30,9.00,
COc1ccc(CN2C(=O)c3cccc(N4CCN(Cc5ccccc5)CC4)c3C2=O)cc1OC,6.80,,,half-life [4]: < 3 min
COc1ccc([C@@H](CCCN(C)S(=O)(=O)c2cccs2)N2Cc3c(cccc3N3CCN(C4CC4)CC3)C2=O)cc1OC,,5.92,,
COc1cc(Br)c(S(=O)(=O)Nc2ccc(C(F)(F)F)c(O[C@@H]3CCN(C)C3)c2)cc1OC,,,,pIC50 (Urotensin-2 receptor [1]; [17]): 7.47; Activity (Rattus norvegicus [8]): Active; inhibition at 0.1 µM (Aorta): 97%
CCN1CCN(c2cccc3c2CN([C@H](CCCNC(=O)c2cccs2)c2ccc(OC)c(OC)c2)C3=O)CC1,,6.85,,
CC(=O)N[C@H]1CSSC[C@@H](C(N)=O)NC(=O)[C@H](Cc2ccc3ccccc3c2)NC(=O)[C@H](CCCCN)NC(=O)[C@H](Cc2c[nH]c3ccccc23)NC(=O)[C@H](Cc2ccccc2)NC1=O (Ac-CFWK[2Nal]C-NH2; disulfide 1-6),,,,pKi (Urotensin-2 receptor [9]): 9.92; pEC50 (Urotensin-2 receptor [1]): 9.27
CCN1CCN(c2cccc3c2CN([C@H](CCCNS(=O)(=O)c2cccs2)c2ccc(OC)c(OC)c2)C3=O)CC1,,,,Activity (Rattus norvegicus [8]): Active; Activity (Rattus norvegicus [10]): Active; inhibition [11]: 68%; inhibition [12]: 65%; inhibition [13]: 55%; inhibition [14]: 93%; inhibition [15]: 66%; inhibition [16]: 59%; inhibition at 0.1 µM (Aorta): 74%
COc1ccc([C@@H](CCCNS(C)(=O)=O)N2C(=O)c3cccc(N4CCN([C@H](C)c5ccccc5)CC4)c3C2=O)cc1OC,5.85,,6.96,

# The next lines start with results.
pKi (Urotensin-2 receptor [2]),pIC50 (Urotensin-2 receptor [3]),pIC50 (Urotensin-2 receptor [7]),SMILES,also measured
7.82,6.49,,COc1ccc([C@@H](CCCNC(=O)c2cnoc2C)N2Cc3c(cccc3N3CCN([C@H](C)c4ccccc4)CC3)C2=O)cc1OC,pIC50 (Urotensin-2 receptor [1]; [17]): 8.22
6.37,,6.92,COc1ccc(C(CNC(=O)OC(C)(C)C)N2C(=O)c3cccc(N4CCN([C@@H](C)c5ccccc5)CC4)c3C2=O)cc1OC (stereo not given in full),
,6.30,,COc1ccc([C@@H](CCCN(C)S(=O)(=O)c2cccs2)N2Cc3c(cccc3N3CCN(C(C)C)CC3)C2=O)cc1OC,
< 5.00,,,COc1ccc([C@@H](CCCCNC(=O)OC(C)(C)C)N2C(=O)c3cccc(N4CCN([C@H](C)c5ccccc5)CC4)c3C2=O)cc1OC,pIC50 (Urotensin-2 receptor [1]; [17]): 4.19
8.10,7.21,,CCN1CCN(c2cccc3c2CN([C@H](CCCNc2cncc(OC)n2)c2ccc(OC)c(OC)c2)C3=O)CC1,pIC50 (Urotensin-2 receptor [1]; [17]): 8.40
,,5.77,COc1ccc([C@@H](CCCNS(=O)(=O)c2ccc(Cl)s2)N2C(=O)c3cccc(N4CCN([C@H](C)c5ccccc5)CC4)c3C2=O)cc1OC,
